# Laboratory results reported in ChEMBL document CHEMBL3244167, “Lysosomotropic agents. 1. Synthesis and cytotoxic action of lysosomotropic detergents” (J Med Chem, 1979).
# The source made the active and inactive calls. The calls are words filed in the database; no cut-off is given here.
# Legend:
# [1] = Cytotoxicity against mouse peritoneal macrophages assessed as LDH release at 100 ug/ml after 24 hrs (reference value: 4 to 9 %); format: functional, Peritoneal macrophage cell
# [2] = Cytotoxicity against mouse peritoneal macrophages assessed as […] at 0.75 mM after 24 hrs (reference value: 10 %); format: functional, Peritoneal macrophage cell
# How it was run: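 Thioglycolate-stimulated mouse peritoneal macrophages, 2-4 × 10^6 cells/dish, in duplicate. Compound dosed from Me2SO solution at 1 µL/mL, final 0.750 mM; control Me2SO only. At 24 h, units of N-acetyl-β-D-glucosaminidase (lysosomal marker) and LDH (cytoplasmic marker) released into medium were measured, ±15%.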
# P815 [3] = experiment: Induction of cell death in mouse P815 cells assessed as [51Cr] release at 100 ug/ml at 5 hrs (reference value: 10%); format: functional
# [4] = system: Peritoneal macrophage cell; experiment: Induction of large vacuole formation in mouse peritoneal macrophages at 10 to 25 ug/ml; format: functional, cell-based
# [5] = system: Peritoneal macrophage cell; experiment: Induction of cell death in mouse peritoneal macrophages at 50 ug/ml; format: functional, cell-based
# MRC5 [6] = experiment: Cytotoxicity to human MRC5 cells; format: functional, cell-based
# RK13 = experiment: Cytotoxicity to rabbit RK13 cells; format: functional, cell-based; settings: Oryctolagus cuniculus
# Raji [7] = experiment: Cytotoxicity to human Raji cells; format: functional, cell-based
# Mus musculus [8] = experiment: Toxicity in mouse at 500 mg/kg, ip after 10 days; format: organism-based; design: dose 500 mg/kg, route intraperitoneal; settings: in vivo, 240 h
# How it was run: (§1)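 Mice dosed ip; observed for 10 days.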
# WI-38 = experiment: Cytotoxicity to human W138 cells; format: functional, cell-based
# Raji [9] = experiment: Cytotoxicity to human Raji cells at 40 ug/ml after 3 days; format: functional, cell-based
# [10] = Induction of cell lysis in ox RBC at 0.375 mM measured at 4 hrs (reference value: 1.8 %); format: cell-based, Bos taurus, Erythrocyte; settings: cattle, ox red blood cells; read-out: Activity
# [11] = Induction of cell lysis in ox RBC at 0.188 mM measured at 4 hrs (reference value: 1.8 %); format: cell-based, Bos taurus, Erythrocyte; settings: cattle, ox red blood cells; read-out: Activity
# [12] = Induction of cell lysis in ox RBC at 0.375 mM measured at 1 hr (reference value: 1.7 %); format: cell-based, Bos taurus, Erythrocyte; settings: cattle, ox red blood cells; read-out: Activity
# [13] = Induction of cell lysis in ox RBC at 0.188 mM measured at 1 hr (reference value: 1.7 %); format: cell-based, Bos taurus, Erythrocyte; settings: cattle, ox red blood cells; read-out: Activity
# P815 [14] = experiment: Induction of cell death in mouse P815 cells assessed as [51Cr] release at 50 ug/ml at 5 hrs; format: functional
# P815 [15] = experiment: Induction of cell death in mouse P815 cells assessed as [51Cr] release at 9 ug/ml at 5 hrs; format: functional
# P815 [16] = experiment: Induction of cell death in mouse P815 cells assessed as [51Cr] release at 1 ug/ml at 5 hrs; format: functional
# P815 [17] = experiment: Induction of cell death in mouse P815 cells assessed as [51Cr] release at 3 ug/ml at 5 hrs; format: functional
# P815 [18] = experiment: Induction of cell death in mouse P815 cells assessed as [51Cr] release at 27 ug/ml at 5 hrs; format: functional
# Mus musculus [19] = experiment: Toxicity in mouse at 250 mg/kg, ip after 10 days; format: organism-based; design: dose 250 mg/kg, route intraperitoneal; settings: in vivo, 240 h
# How it was run: as §1
# [20] = Induction of cell lysis in rabbit RBC at 0.188 to 0.375 mM measured at 1 to 4 hrs; format: cell-based, Oryctolagus cuniculus; settings: erythrocyte, 375 µM
# HeLa = experiment: Cytotoxicity to human HeLa cells at 100 ug/ml after 24 hrs; format: functional, cell-based
# [21] = system: Peritoneal macrophage cell; experiment: Induction of cell death in mouse peritoneal macrophages at 25 ug/ml; format: functional, cell-based
# [22] = system: Peritoneal macrophage cell; experiment: Induction of large vacuole formation in mouse peritoneal macrophages at 5 ug/ml; format: functional, cell-based
# P815 [23] = experiment: Induction of cell death in mouse P815 cells assessed as [51Cr] release at 25 ug/ml at 5 hrs; format: functional
# Raji [24] = experiment: Cytotoxicity to human Raji cells at 10 ug/ml after 3 days; format: functional, cell-based
# P815 [25] = experiment: Induction of cell death in mouse P815 cells assessed as [51Cr] release at 75 ug/ml at 5 hrs; format: functional
# MRC5 [26] = experiment: Cytotoxicity to human MRC5 cells at 10 ug/ml after 3 days; format: functional, cell-based
smiles,measurement,setting,value
CCCCCCCCNCC(F)(F)F,pKa,physchem,5.9
same,Activity,[1],7%
same,Activity,[2],19%
CCCCCCCCCn1ccnc1,pKa,physchem,6.6
CCCCCCCCCCCCCc1ccncc1,Activity,P815 [3],10%
same,pKa,physchem,5.9
same,Activity,[4],Active
same,Activity,[5],Active
same,Activity,MRC5 [6],Active
same,Activity,RK13,Active
same,Activity,Raji [7],Active
same,Activity,Mus musculus [8],Non-toxic
same,Activity,WI-38,Active
same,Activity,Raji [9],Active
CCCCCCCCCCCCN [DODECYLAMINE],"hemolysis at 4 h, 375 µM",[10],100%
same,"hemolysis at 4 h, 188 µM",[11],100%
same,"hemolysis at 1 h, 375 µM",[12],100%
same,"hemolysis at 1 h, 188 µM",[13],100%
CCCCCCCCCCCCn1ccnc1,Activity,P815 [14],94%
same,Activity,P815 [15],11%
same,Activity,P815 [16],10%
same,Activity,P815 [17],11%
same,Activity,P815 [18],93%
CCCNCC(F)(F)F,Activity,[1],10%
CCCCCCCCCCCCNCC(F)F,Activity,P815 [3],45%
same,Activity,Mus musculus [19],Non-toxic
same,pKa,physchem,7.5
same,Activity,Mus musculus [8],Toxic
CCCCCNCC(F)(F)F,Activity,[1],4%
same,Activity,[2],14%
CCCCCCCCCCCCCCCCCCNCC(F)(F)F,pKa,physchem,4.7
same,Activity,[1],5%
CCCCCCCCCCCCCCNCC(F)(F)F,Activity,[1],5%
same,Activity,[2],25%
CCCCCCCCCCCCCc1ccccn1,pKa,physchem,5.6
Cn1ccnc1 [1-METHYLIMIDAZOLE],pKa,physchem,7
CCCCCCCCCCCCNCC(F)(F)F,"hemolysis at 4 h, 375 µM",[10],6.5%
same,Activity,P815 [3],21%
same,Activity,[20],Non-toxic
same,Activity,HeLa,Active
same,pKa,physchem,5.5
same,Activity,[1],10%
same,Activity,[2],27%
same,Activity,[21],Active
same,Activity,[22],Active
same,"hemolysis at 4 h, 188 µM",[11],7.3%
same,Activity,MRC5 [6],Active
same,Activity,RK13,Active
same,"hemolysis at 1 h, 375 µM",[12],5.2%
same,Activity,Raji [7],Active
same,"hemolysis at 1 h, 188 µM",[13],4.2%
same,Activity,Mus musculus [8],Non-toxic
same,Activity,WI-38,Active
same,Activity,Raji [9],Active
CCCCCCCCCCCCCCCCNCC(F)(F)F,pKa,physchem,5.2
same,Activity,[1],63%
Cc1ccncc1,pKa,physchem,6
CNCC(F)(F)F,pKa,physchem,6
CCCCCCCCCCCCN1CCOCC1,Activity,P815 [23],13%
same,Activity,P815 [3],85%
same,Activity,P815 [14],14%
same,pKa,physchem,7.6
same,Activity,Raji [24],Active
same,Activity,P815 [25],15%
same,Activity,MRC5 [26],Active
CCCCCCCCCCNCC(F)(F)F,Activity,[1],12%
same,Activity,[2],32%
